Assay results as given in ChEMBL document CHEMBL1152212, “Docking study, synthesis, and in vitro evaluation of fluoro-MADAM derivatives as SERT ligands for PET imaging” (Bioorg Med Chem, 2008).

Key:
[1] = molecular target: T1, Sodium-dependent serotonin transporter (Rattus norvegicus, UniProt P31652); assay: Displacement of [125I]IDAM from SERT in rat brain cortex membrane; format: cell membranes
[2] = molecular target: T1, Sodium-dependent serotonin transporter
[3] = molecular target: T1, Sodium-dependent serotonin transporter; assay: Displacement of [3H]MADAM from SERT in rat brain cortex membrane; format: cell membranes
Summary of the method: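 Paroxetine defined nonspecific binding. Bound radioactivity was collected by GF/B filtration with an ice-cold wash and beta-counted. IC50 was read graphically and Ki derived by Cheng-Prusoff. Samples run in duplicate; values are the mean of four determinations.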

[4] = molecular target: Sodium-dependent dopamine transporter (Homo sapiens, UniProt Q01959); assay: Displacement of [3H]GBR-12935 from human cloned DAT expressed in HEK293 cells; format: cell-based
[5] = molecular target: Sodium-dependent noradrenaline transporter (Homo sapiens, UniProt P23975); assay: Displacement of [3H]nisoxetine from human cloned NET expressed in HEK293 cells; format: cell-based
[6] = Partition coefficient, log P at pH 7.4 by reverse-phase HPLC; format: physicochemical; settings: octanol/water, read-out: logP
Summary of the method: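 Indirect log P7.4 from retention time (triplicate) on a C-18 column (5 µm, 4.6 × 150 mm) eluted with methanol/0.1 M phosphate buffer pH 7.4 (50/50) at 1 mL/min. Calibrated against seven standards dissolved in mobile phase: quinoline, phenol, benzamide, chlorpromazine, hexachlorobenzene, ADAM and MADAM. Calibration equation: y = 1.438·Ln(retention time) – 0.7301, R² 0.93.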

[7] = Partition coefficient, log P in n-octanol/0.02 M phosphate buffer at pH 7.4; format: physicochemical

T1 sequence (P31652 whole entry): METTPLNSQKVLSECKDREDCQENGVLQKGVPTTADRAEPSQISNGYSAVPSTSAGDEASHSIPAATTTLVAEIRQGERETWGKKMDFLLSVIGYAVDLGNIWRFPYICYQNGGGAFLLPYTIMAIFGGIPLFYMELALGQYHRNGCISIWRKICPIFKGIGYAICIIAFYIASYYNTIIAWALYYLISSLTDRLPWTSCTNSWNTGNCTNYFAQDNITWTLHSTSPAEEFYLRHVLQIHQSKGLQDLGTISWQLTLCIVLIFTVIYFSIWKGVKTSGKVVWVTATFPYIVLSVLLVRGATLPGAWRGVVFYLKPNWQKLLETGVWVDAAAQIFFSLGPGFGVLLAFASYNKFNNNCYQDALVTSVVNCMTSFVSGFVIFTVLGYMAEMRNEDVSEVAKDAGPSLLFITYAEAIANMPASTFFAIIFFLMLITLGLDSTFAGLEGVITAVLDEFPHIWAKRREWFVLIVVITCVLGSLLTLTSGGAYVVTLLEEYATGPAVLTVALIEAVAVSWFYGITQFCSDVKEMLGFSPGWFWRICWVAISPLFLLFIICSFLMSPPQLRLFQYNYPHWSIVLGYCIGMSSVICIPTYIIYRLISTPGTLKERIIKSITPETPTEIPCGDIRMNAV
Sodium-dependent dopamine transporter, sequence (Q01959 whole entry): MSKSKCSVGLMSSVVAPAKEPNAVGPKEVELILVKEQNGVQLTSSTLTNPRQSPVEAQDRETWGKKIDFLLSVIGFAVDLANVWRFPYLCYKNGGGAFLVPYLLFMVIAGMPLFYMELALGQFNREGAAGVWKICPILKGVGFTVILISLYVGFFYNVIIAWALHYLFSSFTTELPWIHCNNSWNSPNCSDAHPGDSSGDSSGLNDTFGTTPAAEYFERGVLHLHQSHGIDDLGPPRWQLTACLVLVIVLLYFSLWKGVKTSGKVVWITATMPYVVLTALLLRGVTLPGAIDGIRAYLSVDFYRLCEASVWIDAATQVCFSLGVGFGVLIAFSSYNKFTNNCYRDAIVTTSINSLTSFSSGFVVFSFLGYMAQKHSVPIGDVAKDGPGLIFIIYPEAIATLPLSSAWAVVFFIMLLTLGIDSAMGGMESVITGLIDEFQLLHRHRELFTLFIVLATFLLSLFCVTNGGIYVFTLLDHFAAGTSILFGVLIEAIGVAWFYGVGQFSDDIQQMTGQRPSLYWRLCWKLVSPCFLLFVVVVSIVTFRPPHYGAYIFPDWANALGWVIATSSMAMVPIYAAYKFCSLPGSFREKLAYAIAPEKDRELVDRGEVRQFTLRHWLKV
Sodium-dependent noradrenaline transporter, sequence (P23975 whole entry): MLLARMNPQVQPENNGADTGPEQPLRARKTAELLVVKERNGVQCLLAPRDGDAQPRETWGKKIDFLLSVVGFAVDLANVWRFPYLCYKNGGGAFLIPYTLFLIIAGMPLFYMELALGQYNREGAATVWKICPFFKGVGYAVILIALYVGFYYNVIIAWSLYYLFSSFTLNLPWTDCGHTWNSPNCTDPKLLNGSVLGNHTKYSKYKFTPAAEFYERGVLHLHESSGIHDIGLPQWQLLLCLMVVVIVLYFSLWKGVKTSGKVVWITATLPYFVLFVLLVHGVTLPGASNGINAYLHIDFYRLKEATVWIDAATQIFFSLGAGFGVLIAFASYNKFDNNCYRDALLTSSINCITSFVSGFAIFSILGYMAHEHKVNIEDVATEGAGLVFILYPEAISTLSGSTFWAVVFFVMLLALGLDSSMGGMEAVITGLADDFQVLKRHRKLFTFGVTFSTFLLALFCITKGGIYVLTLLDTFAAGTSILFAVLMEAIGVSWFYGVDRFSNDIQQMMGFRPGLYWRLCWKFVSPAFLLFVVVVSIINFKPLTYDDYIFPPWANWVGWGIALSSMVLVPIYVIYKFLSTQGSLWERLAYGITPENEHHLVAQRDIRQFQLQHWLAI

SMILES	Ki [1] [nM]	Ki [4] [nM]	Ki [5] [nM]	Ki [3] [nM]	other results
CN(C)Cc1ccccc1Sc1ccc(I)cc1CO	–	–	–	–	Ki [2]: 0.1 nM
Cc1ccc(Sc2ccccc2CN(C)C)c(NC(=O)c2ccc([N+](=O)[O-])cc2)c1	–	> 1000	> 1000	> 100	–
Cc1ccc(Sc2ccccc2CN(C)C)c(NCc2ccc(F)cc2)c1	–	> 1500	> 1200	10.1	chromatographic logD [6]: 4.7
CNCc1ccccc1Sc1ccc(C)cc1NC(=O)c1ccc(F)cc1	–	> 1000	> 2500	> 500	–
Cc1ccc(Sc2ccccc2CN(C)C)c(N)c1	–	> 1000	325	–	logD [7]: 2.46
Cc1ccc(Sc2ccccc2CN(C)C)c(NCc2ccc([N+](=O)[O-])cc2)c1	–	> 1000	> 1900	60	–
CN(C)Cc1ccccc1Sc1ccc(I)cc1N	–	–	–	–	logD [7]: 2.52
CNCc1ccccc1Sc1ccc(C)cc1NCc1ccc(F)cc1	–	> 2000	> 1000	> 100	–

Second part, led by results:

Ki [1] [nM]	Ki [4] [nM]	Ki [5] [nM]	SMILES	Ki [3] [nM]	other results
193	–	–	CN(C)Cc1ccccc1Sc1ccc(I)cc1NC(=O)c1ccc(F)cc1	–	–
34	–	–	CN(C)Cc1ccccc1Sc1ccccc1NC(=O)c1ccc(F)cc1	–	–
0.9	–	–	CN(C)Cc1ccccc1Sc1ccc(Cl)cc1NC(=O)c1ccc(F)cc1	–	–
8	–	–	CN(C)Cc1ccccc1Sc1ccc(Br)cc1NC(=O)c1ccc(F)cc1	–	–
–	> 1000	> 5200	Cc1ccc(Sc2ccccc2CN(C)C)c(NC(=O)c2ccc(F)cc2)c1	14.3	chromatographic logD [6]: 2.99
